Assay outcomes as filed in PubChem BioAssay.
Shown are actives, neighbours in structure and some others; about 2.1% of the full set was active somewhere.
ZTA counter – blocks Epstein-Barr virus ZTA, an EBNA-1 counter-screen; inhibition, % at 11 µM; ZTA-DNA binding, fluorescence polarization; 0.15% of 320,000 active; AID 2234; in the data active = inhibition above about 33%
Target sequence (P03206 whole entry, looked up): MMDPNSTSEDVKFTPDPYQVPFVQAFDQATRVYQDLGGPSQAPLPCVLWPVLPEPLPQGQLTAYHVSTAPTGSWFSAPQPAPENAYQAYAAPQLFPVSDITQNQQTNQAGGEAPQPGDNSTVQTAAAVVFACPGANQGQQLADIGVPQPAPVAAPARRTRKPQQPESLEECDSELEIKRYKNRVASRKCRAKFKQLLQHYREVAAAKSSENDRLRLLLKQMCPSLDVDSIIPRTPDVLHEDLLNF
HCV NS3 hel inh – inhibitors of Hepatitis C virus NS3 helicase | NS3 helicase DNA unwinding, Cy5 molecular beacon fluorescence | inhibition, % at 10.9 µM | 0.56% of 290,000 active;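 active = inhibition above the mean of all tested compounds plus 3 SD, set per campaign, cut at about 35% in these data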;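 note: 0% = DMSO wells and 100% = thioflavine S control wells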
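System: Hepatitis C virus NS3 helicase domain fragment enzyme | Reagent: Annealed dual-labelled DNA beacon duplex, ATP-started | Compound dosing: 10.9 µM single point, 0.8% DMSO | Incubation: 1 h reaction at 25 °C, ATP-initiated | Technique: Cy5 fluorescence | Evaluation: Percent inhibition from t60/t0 fluorescence ratio | Benchmarks: Low DMSO, high thioflavine S at 110 µM | Replication: Singlicate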
PABP polyA inh – blocks human PABP binding to poly(A) RNA | P11940 | fluorescence polarization | inhibition, % at 35 µM | 1% of 290,000 active | AID 2014;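 note: calls also rest on retests at 20 µM and on dose response follow-up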
EBNA-1 inhibitor – blocks EBNA-1 binding to DNA; EBNA-1 DNA binding, fluorescence polarization; inhibition, % at 14.8 µM; 0.34% of 300,000 active; in the data active = inhibition above about 28%
eIF4H FP inh – inhibitors of RNA binding by human eIF4H; AID 2012; inhibition, % at 35 µM; eIF4H fluorescence polarization binding assay; 0.94% of 290,000 active; Q15056;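 note: calls also rest on retests at 20 µM and on dose response follow-up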
MLLE-PAM2 inh – inhibitors of microRNA-mediated deadenylation, human PABP1 MLLE binding; P11940; GST-MLLE / FITC-PAM2 fluorescence polarization; inhibition, % at 20 µM; 0.36% of 360,000 active; AID 588489; in the data active = inhibition above about 35%, passing the limit was not always enough;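 note: plate controls were DMSO wells with GST-MLLE for no effect and wells lacking GST-MLLE protein for full effect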
EBNA-1 inh conf – EBNA-1 (EBV) inhibition, confirmation; shares compounds with EBNA-1 inhibitor; Recombinant EBNA-1 DBD, Cy5-DNA fluorescence polarization; inhibition, % at 14.8 µM; 35% of 830 active;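 active = mean inhibition across replicates above a set limit taken from the earlier primary screen, cut at about 28% in these data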;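 note: plate controls were EBNA-1 protein with DMSO for no effect and wells lacking EBNA-1 for full effect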
ZTA DNA inh trip – ZTA (EBV) inhibition, triplicate counter-screen | AID 2328 | shares compounds with EBNA-1 inhibitor | Zta-ZRE DNA binding, Cy5 fluorescence polarization | inhibition, % at 11.1 µM | 830 tested, under 10 active;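 active = mean inhibition over triplicates above a set limit taken from the primary EBNA-1 screen, cut at about 37% in these data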;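 note: purified full length Zta protein with Cy5 labeled ZRE DNA probe; 0% = Zta with DMSO and 100% = wells lacking Zta protein; inhibitors lower polarization by freeing the labeled DNA probe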
The depositor's hits bear a star; ? = inconclusive; / = no result given. Unless noted, the rule behind the calls is not given here.

SMILES	ZTA counter	HCV NS3 hel inh	PABP polyA inh	EBNA-1 inhibitor	eIF4H FP inh	MLLE-PAM2 inh	EBNA-1 inh conf	ZTA DNA inh trip
COc1cc(/C=N/NC(=O)c2cccnc2)cc2c1OCO2	12.3	7.0	0.0	-1.0	-4.3	8.1	/	/
O=c1c2cc(N3CCOCC3)ccc2[nH]c(=S)n1Cc1cccc(Cl)c1	0.6	7.1	-7.3	30.3*	5.3	-82.3	6.9	7.4
O=C(NCC1COc2ccccc2O1)c1ccc(Cl)c(S(=O)(=O)N2CCOCC2)c1 (configuration not stated)	-4.2	/	/	/	/	-7.5	/	/
Cc1ccc(S(=O)(=O)/N=C(\N)Nc2nc(C)c3ccc(C)cc3n2)cc1	7.8	-7.9	-4.0	36.9*	-11.7	6.4	15.4	-0.9
COc1ccccc1C(=O)Nc1nc2ccccc2s1	-11.7	0.0	18.6	31.4*	-4.9	4.2	-4.7	-2.4
COC(=O)c1ccc2c(=O)[nH]c(CSc3nc(-c4ccc(F)cc4)cs3)nc2c1	-17.2	5.1	-7.5	59.6*	-9.2	-25.6	34.1*	11.8
COc1ccccc1NC(=O)Cn1c2ccccc2c2nc3n(c(=O)c21)CCS3	-14.6	-2.9	-4.4	43.8*	-0.2	9.7	0.4	-8.3
Cc1cc(=O)[nH]c(N/N=C/C(C)c2ccccc2)n1 (configuration not stated)	-8.6	11.7	-3.8	3.8	4.9	-6.5	/	/
COC(=O)CCCC1=CC2=C(c3ccccc3)C(=O)C(C)(OC(=O)C3CCCC3)C(=O)C2=CN1CCc1ccccn1 (configuration not stated)	5.2	/	10.1	2.5	22.7	7.8	/	/
CCC(C)NC(=O)c1ccc([N+](=O)[O-])c(Cl)c1 (configuration not stated)	-5.9	0.2	2.6	27.5*	-8.6	-3.9	-4.5	-2.9
COC(=O)C1=C(N)N(c2ccccc2C(F)(F)F)C2=C(C(=O)CCC2)C1c1ccc2c(c1)OCO2 (configuration not stated)	0.2	-7.8	2.8	30.7*	1.2	-8.9	-6.9	-3.0
CN1C(=O)N(C)C2(c3ccccc3)Nn3c(s/c(=C/c4ccco4)c3=O)=NC12c1ccccc1 (configuration not stated)	-2.9	7.5	42.9*	44.7*	50.5	-12.2	77.1*	9.5
CC1(C)OC(=O)C(=Cc2ccc[nH]2)C(=O)O1	2.5	2.3	-8.1	7.6	-4.5	-5.7	/	/
CC1(c2ccccc2)NC(=O)N(CCN2C(=O)c3ccccc3C2=O)C1=O (configuration not stated)	0.1	-27.0	-2.3	59.3*	-4.3	-13.9	0.7	-1.1
O=C(CSc1n[nH]c(=O)[nH]c1=O)NC1CC1	27.2	4.3	1.2	59.5*	-3.9	-15.6	3.7	-0.7
O=c1ccnc(SCCc2ccc([N+](=O)[O-])cc2)[nH]1	-3.2	/	/	2.8	/	-6.0	/	/
S=C(NCc1ccco1)Nc1ccc(Cl)cc1	-8.2	5.1	-3.7	31.0*	2.9	-17.6	-4.4	0.0
S=C(NCc1ccc(Cl)cc1)NN1CCOCC1	12.5	-5.1	-6.3	-2.8	-4.0	-17.5	/	/
Nc1c(C(=O)Nc2ccc3c(c2)OCCO3)nnn1Cc1cccc(Cl)c1	11.6	/	/	54.3*	/	10.9	108.4*	4.2
O=C(Nc1ccc(Oc2ccccc2)cc1)C1CCN(c2ncccn2)CC1	11.2	-1.9	0.8	39.3*	-3.2	10.3	-0.6	4.6
CCN(CC)CCCC(C)NC(=O)c1cc(=O)c2ccccc2o1 (configuration not stated)	-9.5	-5.5	?	-4.2	-8.9	-2.5	/	/
O=C(Nc1nc2cc3c(cc2s1)OCCO3)c1ccc(N2C(=O)CCC2=O)cc1	-1.6	-2.7	-11.0	62.1*	-1.9	-16.3	57.4*	22.9
COc1cc(NS(=O)(=O)c2ccc(NC(=S)Nc3ccccc3)cc2)nc(OC)n1	12.3	0.4	3.8	6.1	5.8	31.9	/	/
CC(C)(C)c1ccc(C(=O)NCc2nnc(SCC(=O)NC3CCCCC3)o2)cc1	6.3	-5.1	3.3	4.8	-17.6	28.9	/	/
CCOc1ccc(/C=N/NC(=O)C(=O)NCc2ccco2)cc1	-5.5	3.4	0.1	33.9*	5.0	-4.6	-7.7	-1.5
SMILES	ZTA counter	HCV NS3 hel inh	PABP polyA inh	EBNA-1 inhibitor	eIF4H FP inh	MLLE-PAM2 inh	EBNA-1 inh conf	ZTA DNA inh trip
CCOC(=O)C1CCCCN1C(=O)c1cc2ccc(OC)cc2c2cc(OC)c(OC)cc12 (configuration not stated)	/	/	/	/	/	8.1	/	/
COc1n[nH]c(C(=O)NCc2ccccc2)c1[N+](=O)[O-]	1.0	-0.2	13.8	6.8	-9.5	-6.8	/	/
CCOc1ccc(-n2nnc3c(=O)n(CC(=O)c4ccccc4)cnc32)cc1	14.0	-1.0	3.9	29.6*	7.6	-7.7	12.8	11.6
Cc1ccc(C(=O)Nc2ccccc2N2CCCCC2)cc1	5.5	-1.8	-4.7	-0.4	-6.0	-7.0	/	/
COc1ccc(O)c(-c2cc(C(F)(F)C(F)F)nc(-c3ccccc3)n2)c1	-3.8	-1.4	5.1	30.7*	1.3	-6.8	7.8	4.4
Cc1ccc(NC(=O)c2ccc(=O)[nH]n2)cc1S(=O)(=O)Nc1ccccc1Cl	-1.0	/	/	/	/	-8.6	/	/
COc1ccc(OC)c(C2c3c(oc4ccccc4c3=O)C(=O)N2CCCN(C)C)c1 (configuration not stated)	12.9	2.0	-3.5	-15.7	1.0	7.5	/	/
CC1CC(C)CN(C(=O)c2cccc(S(=O)(=O)Nc3cc(C(F)(F)F)ccc3Cl)c2)C1 (configuration not stated)	9.8	24.3	-15.5	29.6*	-11.9	10.1	2.3	-6.1
CCOc1ccc(/C=N/NC(=S)NC2CC3CCC2C3)cc1 (configuration not stated)	-8.1	-10.9	10.3	1.8	-8.2	-15.5	/	/
CC1=CC(=C(C#N)C#N)C=C(C)N1CCN1CCN(C(=O)Nc2ccc(Cl)c(Cl)c2)CC1	12.5	-2.5	-1.3	75.8*	2.5	-0.9	65.2*	4.0
Cc1ccc2[nH]c(=O)c(CN(Cc3cccs3)C(=S)NCC3CCCO3)cc2c1 (configuration not stated)	8.6	-2.9	-0.3	44.2*	-11.0	-132.8	17.4	-4.8
COc1ccccc1NS(=O)(=O)c1cc(NC(=O)c2ccc3ccccc3n2)ccc1Cl	-14.0	4.5	-11.7	51.6*	-2.0	7.3	3.5	4.6
COc1ccc(NC(=O)c2sc3nc(C)cc(C)c3c2N)cc1	-15.5	-1.9	-3.3	-9.2	2.1	8.1	/	/
COc1cccc(C(=O)Nc2ccc(C)cc2)c1	11.6	3.2	-5.9	-2.6	4.9	-2.3	/	/
CC(=O)NCCNC(=O)C1(C)Cc2c(-c3cccc(C(F)(F)F)c3)ccnc2O1 (configuration not stated)	/	/	/	/	/	11.1	/	/
CCn1c(O)c(C2=c3ccccc3=NC2=O)c2cc(Br)ccc21	-0.6	8.7	0.2	5.5	0.1	/	/	/
